In ChEMBL document CHEMBL3352113, “Cytoprotective pyridinol antioxidants as potential therapeutic agents for neurodegenerative and mitochondrial diseases” (Bioorg Med Chem, 2014):
Activity calls are given as the source filed them. The rule behind the calls is not given here.

Tested on: Lymphocyte
Test: Cytoprotective activity in human lymphocytes obtained from FRDA patient assessed as viable cells after 16 hrs by trypan blue exclusion assay
Type: functional, cell-based
Details: not given
How it was run: (§1)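 Lymphocytes from FRDA or Leigh's syndrome patients, grown in RPMI-1640 with 15% fetal calf serum and 2 mM glutamine, kept in log phase. Test agents at 0.1, 0.5 and 2.5 µM; diethyl maleate (DEM) added to deplete glutathione and induce oxidative stress. Viability expressed relative to untreated cells (100%). Values are mean ± SD/SEM as tabulated.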

Row | SMILES | Activity
1 | CCCCCCCCCCCCCCCCc1c(C)c(N(C)C)nc(C)c1O | Dose-dependent effect
2 | CCCCCCCCCCCCCCCCc1c(C)c(N2CCC2)nc(C)c1O | Dose-dependent effect

Tested on: Lymphocyte
Test: Cytoprotective activity in human lymphocytes obtained from Leigh's syndrome patient assessed as viable cells at 0.5 uM after 16 hrs by trypan blue exclusion assay
Type: functional
Details: read-out: Activity
How it was run: as §1

Row | SMILES | viability at 0.5 µM
3 | CCCCCCCCCCCCCCCCc1c(C)c(N(C)C)nc(C)c1O | 56%
4 | CCCCCCCCCCCCCCCCc1c(C)c(N2CCC2)nc(C)c1O | 95%

Species on record: Bos taurus
Test: Inhibition of bovine heart mitochondrial NADH oxidase complex I/III/IV assessed as remaining activity at 1 uM by spectrophotometry relative to untreated control
Details: not given

Row | SMILES | Activity
5 | CCCCCCCCCCCCCCCCc1c(C)c(N(C)C)nc(C)c1O | 95%
6 | CCCCCCCCCCCCCCCCc1c(C)c(N2CCC2)nc(C)c1O | 95%

Tested on: Lymphocyte
Test: Increase in ATP production in CoQ10-deficient lymphocytes (unknown origin) assessed as cellular ATP level at 10 uM after 48 hrs using luciferin-luciferase reaction by bioluminescence assay relative to control
Type: functional
Details: not given
How it was run: (§2)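 CoQ10-deficient lymphocyte line GM17932 grown in glucose-free RPMI 1640 with 25 mM galactose, 2 mM glutamine and 10% dialyzed FBS, forcing oxidative phosphorylation. Incubated with compounds at 5, 10 or 25 µM for 48 h. Total intracellular ATP measured by luciferin–luciferase reaction, expressed as % of untreated control.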

Row | SMILES | Activity
7 | CCCCCCCCCCCCCCCCc1c(C)c(N(C)C)nc(C)c1O | 80%
8 | CCCCCCCCCCCCCCCCc1c(C)c(N2CCC2)nc(C)c1O | 76%

Tested on: Lymphocyte
Test: Increase in ATP production in CoQ10-deficient lymphocytes (unknown origin) assessed as cellular ATP level at 25 uM after 48 hrs using luciferin-luciferase reaction by bioluminescence assay relative to control
Type: functional
Details: not given
How it was run: as §2

Row | SMILES | Activity
9 | CCCCCCCCCCCCCCCCc1c(C)c(N(C)C)nc(C)c1O | 37%
10 | CCCCCCCCCCCCCCCCc1c(C)c(N2CCC2)nc(C)c1O | 50%

Species on record: Bos taurus
Test: Inhibition of bovine heart mitochondrial NADH oxidase complex I/III/IV assessed as remaining activity at 10 uM by spectrophotometry relative to untreated control
Details: not given

Row | SMILES | Activity
11 | CCCCCCCCCCCCCCCCc1c(C)c(N(C)C)nc(C)c1O | 86%
12 | CCCCCCCCCCCCCCCCc1c(C)c(N2CCC2)nc(C)c1O | 79%

Tested on: not listed separately
Test: Metabolic stability in bovine liver microsomes at 25 uM after 30 mins by reverse phase HPLC analysis
Type: ADME, Bos taurus
Details: cattle, read-out: Stability
How it was run: (§3)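 Compounds incubated 30 min with activated bovine liver microsomes. Remaining parent compound quantified by reversed-phase HPLC and expressed as % recovered; mean ± SD.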

Row | remaining at 0.5 h, 25 µM | SMILES
13 | 70% | CCCCCCCCCCCCCCCCc1c(C)c(N(C)C)nc(C)c1O
14 | 95% | CCCCCCCCCCCCCCCCc1c(C)c(N2CCC2)nc(C)c1O

Tested on: Lymphocyte
Test: Increase in ATP production in CoQ10-deficient lymphocytes (unknown origin) assessed as cellular ATP level at 5 uM after 48 hrs using luciferin-luciferase reaction by bioluminescence assay relative to control
Type: functional
Details: not given
How it was run: as §2

Row | SMILES | Activity
15 | CCCCCCCCCCCCCCCCc1c(C)c(N(C)C)nc(C)c1O | 96%
16 | CCCCCCCCCCCCCCCCc1c(C)c(N2CCC2)nc(C)c1O | 98%

Tested on: Lymphocyte
Test: Inhibition of ROS generation in diethyl maleate-treated human lymphocytes obtained from FRDA patient compound pretreated for 16 hrs using DCFH-DA by FACS analysis
Type: functional, cell-based
Details: not given
How it was run: (§4)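 FRDA lymphocytes pretreated with compounds at 100, 250 and 500 nM for 16 h, then given DEM for 80 min to raise ROS. Stained with DCFH-DA for 15 min, then DCF fluorescence read by flow cytometry. Reported as % ROS scavenging; mean ± SEM of three experiments run in duplicate.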

Row | SMILES | inhibition
17 | CCCCCCCCCCCCCCCCc1c(C)c(N(C)C)nc(C)c1O | Dose-dependent effect

Tested on: Lymphocyte
Test: Inhibition of oxidative stress-induced mitochondrial membrane depolarization in diethyl maleate-treated human lymphocytes obtained from FRDA patient assessed as cells with intact mitochondrial membrane potential at 100 nM pretreated for 16 hrs using TMRM by FACS analysis (reference value: 95%)
Type: functional
Parameters: scale not given: the % may be the effect or the level left
Details: not given

Row | SMILES | Activity
18 | CCCCCCCCCCCCCCCCc1c(C)c(N(C)C)nc(C)c1O | 62%
19 | CCCCCCCCCCCCCCCCc1c(C)c(N2CCC2)nc(C)c1O | 55%

Tested on: Lymphocyte
Test: Cytoprotective activity in human lymphocytes obtained from FRDA patient assessed as viable cells at 2.5 uM after 16 hrs by trypan blue exclusion assay
Type: functional
Details: read-out: Activity
How it was run: as §1

Row | SMILES | viability at 2.5 µM
20 | CCCCCCCCCCCCCCCCc1c(C)c(N(C)C)nc(C)c1O | 84%
21 | CCCCCCCCCCCCCCCCc1c(C)c(N2CCC2)nc(C)c1O | 92%

Species on record: Bos taurus
Test: Inhibition of bovine heart mitochondrial NADH oxidase complex I/III/IV assessed as remaining activity at 5 uM by spectrophotometry relative to untreated control
Details: not given

Row | SMILES | Activity
22 | CCCCCCCCCCCCCCCCc1c(C)c(N(C)C)nc(C)c1O | 93%
23 | CCCCCCCCCCCCCCCCc1c(C)c(N2CCC2)nc(C)c1O | 89%

Tested on: Lymphocyte
Test: Inhibition of ROS generation in diethyl maleate-treated human lymphocytes obtained from FRDA patient compound pretreated at 100 to 500 nM for 16 hrs using DCFH-DA by FACS analysis
Type: functional, cell-based
Details: not given
How it was run: as §4

Row | SMILES | inhibition
24 | CCCCCCCCCCCCCCCCc1c(C)c(N(C)C)nc(C)c1O | Active
25 | CCCCCCCCCCCCCCCCc1c(C)c(N2CCC2)nc(C)c1O | Active

Tested on: Lymphocyte
Test: Cytoprotective activity in human lymphocytes obtained from Leigh's syndrome patient assessed as viable cells after 16 hrs by trypan blue exclusion assay
Type: functional, cell-based
Details: not given
How it was run: as §1

Row | SMILES | Activity
26 | CCCCCCCCCCCCCCCCc1c(C)c(N(C)C)nc(C)c1O | Dose-dependent effect
27 | CCCCCCCCCCCCCCCCc1c(C)c(N2CCC2)nc(C)c1O | Dose-dependent effect

Tested on: Lymphocyte
Test: Cytoprotective activity in human lymphocytes obtained from Leigh's syndrome patient assessed as viable cells at 0.1 uM after 16 hrs by trypan blue exclusion assay
Type: functional
Details: read-out: Activity
How it was run: as §1

Row | SMILES | viability at 0.1 µM
28 | CCCCCCCCCCCCCCCCc1c(C)c(N(C)C)nc(C)c1O | 11%
29 | CCCCCCCCCCCCCCCCc1c(C)c(N2CCC2)nc(C)c1O | 18%

Tested on: Lymphocyte
Test: Inhibition of oxidative stress-induced mitochondrial membrane depolarization in diethyl maleate-treated human lymphocytes obtained from FRDA patient assessed as cells with intact mitochondrial membrane potential at 250 nM pretreated for 16 hrs using TMRM by FACS analysis (reference value: 95%)
Type: functional
Parameters: scale not given: the % may be the effect or the level left
Details: not given

Row | SMILES | Activity
30 | CCCCCCCCCCCCCCCCc1c(C)c(N(C)C)nc(C)c1O | 83%
31 | CCCCCCCCCCCCCCCCc1c(C)c(N2CCC2)nc(C)c1O | 72%

Tested on: Lymphocyte
Test: Cytoprotective activity in human lymphocytes obtained from Leigh's syndrome patient assessed as viable cells at 2.5 uM after 16 hrs by trypan blue exclusion assay
Type: functional
Details: read-out: Activity
How it was run: as §1

Row | SMILES | viability at 2.5 µM
32 | CCCCCCCCCCCCCCCCc1c(C)c(N(C)C)nc(C)c1O | 85%
33 | CCCCCCCCCCCCCCCCc1c(C)c(N2CCC2)nc(C)c1O | 92%

Tested on: Lymphocyte
Test: Inhibition of lipid peroxidation in diethyl maleate-treated human lymphocytes obtained from FRDA patient at 100 to 250 nM after 16 hrs using C11-BODIPY581/591 by FACS analysis
Type: functional, cell-based
Details: not given
How it was run: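 FRDA lymphocytes depleted of glutathione with DEM, probed with C11-BODIPY581/591. Green (oxidized) fluorescence read by flow cytometry at 490/510 nm. Median mean fluorescence taken relative to untreated control and converted to % lipid peroxidation scavenging; mean ± SEM, n = 3.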

Row | SMILES | inhibition
34 | CCCCCCCCCCCCCCCCc1c(C)c(N(C)C)nc(C)c1O | Active
35 | CCCCCCCCCCCCCCCCc1c(C)c(N2CCC2)nc(C)c1O | Active

Species on record: Bos taurus
Test: Inhibition of bovine heart mitochondrial NADH oxidase complex I/III/IV assessed as remaining activity by spectrophotometry relative to untreated control
Details: not given

Row | SMILES | inhibition
36 | CCCCCCCCCCCCCCCCc1c(C)c(N(C)C)nc(C)c1O | Dose-dependent effect
37 | CCCCCCCCCCCCCCCCc1c(C)c(N2CCC2)nc(C)c1O | Dose-dependent effect

Tested on: Lymphocyte
Test: Cytoprotective activity in human lymphocytes obtained from FRDA patient assessed as viable cells at 0.1 uM after 16 hrs by trypan blue exclusion assay
Type: functional
Details: read-out: Activity
How it was run: as §1

Row | SMILES | viability at 0.1 µM
38 | CCCCCCCCCCCCCCCCc1c(C)c(N(C)C)nc(C)c1O | 52%
39 | CCCCCCCCCCCCCCCCc1c(C)c(N2CCC2)nc(C)c1O | 58%

Tested on: Lymphocyte
Test: Inhibition of oxidative stress-induced mitochondrial membrane depolarization in diethyl maleate-treated human lymphocytes obtained from FRDA patient assessed as cells with intact mitochondrial membrane potential at 500 nM pretreated for 16 hrs using TMRM by FACS analysis (reference value: 95%)
Type: functional
Parameters: scale not given: the % may be the effect or the level left
Details: not given

Row | SMILES | Activity
40 | CCCCCCCCCCCCCCCCc1c(C)c(N(C)C)nc(C)c1O | 91%
41 | CCCCCCCCCCCCCCCCc1c(C)c(N2CCC2)nc(C)c1O | 89%

Tested on: Lymphocyte
Test: Cytoprotective activity in human lymphocytes obtained from FRDA patient assessed as viable cells at 0.5 uM after 16 hrs by trypan blue exclusion assay
Type: functional
Details: read-out: Activity
How it was run: as §1

Row | SMILES | viability at 0.5 µM
42 | CCCCCCCCCCCCCCCCc1c(C)c(N(C)C)nc(C)c1O | 75%
43 | CCCCCCCCCCCCCCCCc1c(C)c(N2CCC2)nc(C)c1O | 79%

Tested on: Lymphocyte
Test: Inhibition of oxidative stress-induced mitochondrial membrane depolarization in diethyl maleate-treated human lymphocytes obtained from FRDA patient assessed as cells with intact mitochondrial membrane potential pretreated for 16 hrs using TMRM by FACS analysis
Type: functional, cell-based
Details: not given

Row | SMILES | inhibition
44 | CCCCCCCCCCCCCCCCc1c(C)c(N(C)C)nc(C)c1O | Dose-dependent effect

Tested on: not listed separately
Test: Drug metabolism in bovine liver microsomes at 25 uM after 30 mins by reverse phase HPLC analysis
Type: ADME, Bos taurus
Details: cattle, read-out: Drug metabolism
How it was run: as §3

Row | metabolised at 0.5 h, 25 µM | SMILES
45 | 20% | CCCCCCCCCCCCCCCCc1c(C)c(N(C)C)nc(C)c1O
